Data reported in ChEMBL document CHEMBL1149648, “Norcantharimides, synthesis and anticancer activity: Synthesis of new norcantharidin analogues and their anticancer evaluation” (2007).

Experiments:
Format in all cases: functional
HT-29 = experiment: Cytotoxicity against human HT29 cells at 100 uM after 72 hrs by MTT assay; details: HT-29, 72 h
Summary of the method: (§1)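 Log-phase cells in DMEM with 10% FBS (37 °C, 5% CO2) were plated in duplicate at 2500–4000 cells/well. Agent was added 24 h later at a fixed final concentration of 100 µM and left for 72 h continuous exposure. Read-out was MTT absorbance at 540 nm, expressed as percent growth inhibition, where 100% means total growth inhibition.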

SW480 = experiment: Cytotoxicity against human SW480 cells at 100 uM after 72 hrs by MTT assay; details: SW480, 72 h; summary of the method: as §1
MCF7 = experiment: Cytotoxicity against human MCF7 cells at 100 uM after 72 hrs by MTT assay; details: MCF7, 72 h; summary of the method: as §1
A2780 = experiment: Cytotoxicity against human A2780 cells at 100 uM after 72 hrs by MTT assay; details: A2780, 72 h; summary of the method: as §1
NCI-H460 = experiment: Cytotoxicity against human H460 cells at 100 uM after 72 hrs by MTT assay; details: NCI-H460, 72 h; summary of the method: as §1
A-431 = experiment: Cytotoxicity against human A431 cells at 100 uM after 72 hrs by MTT assay; details: A-431, 72 h; summary of the method: as §1
DU-145 = experiment: Cytotoxicity against human DU145 cells at 100 uM after 72 hrs by MTT assay; details: DU-145, 72 h; summary of the method: as §1
[1] = Cytotoxicity against human BE2C cells at 100 uM after 72 hrs by MTT assay; details: BE(2)-C; summary of the method: as §1
[2] = Cytotoxicity against human SJG2 cells at 100 uM after 72 hrs by MTT assay; details: SJ-G2, 72 h; summary of the method: as §1

Row | SMILES | inhibition at 100 µM (HT-29) [%] | inhibition at 100 µM (SW480) [%] | inhibition at 100 µM (MCF7) [%] | inhibition at 100 µM (A2780) [%] | inhibition at 100 µM (NCI-H460) [%] | inhibition at 100 µM (A-431) [%] | inhibition at 100 µM (DU-145) [%] | inhibition at 100 µM [1] [%] | inhibition at 100 µM [2] [%] | GI50 (HT-29) [µM] | GI50 (SW480) [µM] | GI50 (MCF7) [µM] | GI50 (A2780) [µM] | GI50 (NCI-H460) [µM] | GI50 (A-431) [µM] | GI50 (DU-145) [µM] | GI50 [1] [µM] | GI50 [2] [µM]
1 | O=C1[C@@H]2[C@H](C(=O)N1CCCCCCO)[C@@H]1CC[C@H]2O1 | 21 | 16 | 51 | 18 | 14 | 6 | < 10 | 22 | 12 | – | – | – | – | – | – | – | – | –
2 | CC(CO)N1C(=O)[C@@H]2[C@H](C1=O)[C@@H]1CC[C@H]2O1 (stereo partly specified) | < 10 | < 10 | < 10 | < 10 | < 10 | < 10 | < 10 | < 10 | < 10 | – | – | – | – | – | – | – | – | –
3 | CCC(CO)N1C(=O)[C@@H]2[C@H](C1=O)[C@@H]1CC[C@H]2O1 (stereo partly specified) | < 10 | < 10 | < 10 | < 10 | < 10 | < 10 | < 10 | < 10 | < 10 | – | – | – | – | – | – | – | – | –
4 | O=C1[C@@H]2[C@H](C(=O)N1CCN1CCOCC1)[C@@H]1CC[C@H]2O1 | < 10 | < 10 | < 10 | < 10 | < 10 | < 10 | < 10 | < 10 | < 10 | – | – | – | – | – | – | – | – | –
5 | O=C1[C@@H]2[C@H](C(=O)N1CCCN1CCOCC1)[C@@H]1CC[C@H]2O1 | < 10 | < 10 | < 10 | < 10 | < 10 | < 10 | < 10 | < 10 | < 10 | – | – | – | – | – | – | – | – | –
6 | O=C1[C@@H]2[C@H](C(=O)N1c1ccc([N+](=O)[O-])cc1)[C@@H]1CC[C@H]2O1 | 60 | 44 | > 100 | 53 | 37 | 13 | 13 | 45 | 23 | – | – | – | – | – | – | – | – | –
7 | O=C(O)c1ccc(N2C(=O)[C@@H]3[C@H](C2=O)[C@@H]2CC[C@H]3O2)cc1 | < 10 | < 10 | < 10 | < 10 | < 10 | < 10 | < 10 | < 10 | < 10 | – | – | – | – | – | – | – | – | –
8 | O=C1[C@@H]2[C@H](C(=O)N1CCCN1C(=O)[C@@H]3[C@H](C1=O)[C@@H]1CC[C@H]3O1)[C@@H]1CC[C@H]2O1 | 10 | 16 | 52 | 31 | 18 | 10 | 13 | 10 | 10 | – | – | – | – | – | – | – | – | –
9 | CCCCCCCCCCCCCCN1C(=O)[C@@H]2[C@H](C1=O)[C@@H]1CC[C@H]2O1 | – | – | – | – | – | – | – | – | – | 19 | 52 | 43 | 35 | 66 | 47 | 73 | 50 | 49
10 | O=C1[C@@H]2[C@H](C(=O)N1CCO)[C@@H]1CC[C@H]2O1 | 31 | 18 | 45 | 15 | 16 | < 10 | < 10 | < 10 | < 10 | – | – | – | – | – | – | – | – | –
11 | COc1ccc(CN2C(=O)[C@@H]3[C@H](C2=O)[C@@H]2CC[C@H]3O2)cc1 | 45 | 24 | 64 | 20 | 23 | 14 | < 10 | 29 | 11 | – | – | – | – | – | – | – | – | –
12 | O=C1[C@@H]2[C@H](C(=O)N1CCCCCCCCCCCCN1C(=O)[C@@H]3[C@H](C1=O)[C@@H]1CC[C@H]3O1)[C@@H]1CC[C@H]2O1 | – | – | – | – | – | – | – | – | – | 8.3 | 24 | 18 | 19 | 31 | 18 | 60 | 17 | 43
13 | O=C1[C@@H]2[C@H](C(=O)N1N1CCOCC1)[C@@H]1CC[C@H]2O1 | 29 | 29 | 12 | 7 | 18 | 30 | 3 | 39 | 3 | – | – | – | – | – | – | – | – | –
14 | CC(C)(CO)N1C(=O)[C@@H]2[C@H](C1=O)[C@@H]1CC[C@H]2O1 | < 10 | < 10 | < 10 | < 10 | < 10 | < 10 | < 10 | < 10 | < 10 | – | – | – | – | – | – | – | – | –
15 | CCN1C(=O)[C@@H]2[C@H](C1=O)[C@@H]1CC[C@H]2O1 | < 10 | < 10 | < 10 | < 10 | < 10 | < 10 | < 10 | < 10 | < 10 | – | – | – | – | – | – | – | – | –
16 | O=C1[C@@H]2[C@H](C(=O)N1c1ccc(O)cc1)[C@@H]1CC[C@H]2O1 | 47 | 21 | 22 | 15 | 12 | 27 | < 10 | 14 | 44 | – | – | – | – | – | – | – | – | –
17 | O=C(O)CCCN1C(=O)[C@@H]2[C@H](C1=O)[C@@H]1CC[C@H]2O1 | < 10 | < 10 | < 10 | < 10 | < 10 | < 10 | < 10 | < 10 | < 10 | – | – | – | – | – | – | – | – | –
18 | O=C(O)CCCCCN1C(=O)[C@@H]2[C@H](C1=O)[C@@H]1CC[C@H]2O1 | 14 | 11 | 47 | 52 | 12 | 11 | 12 | 22 | < 10 | – | – | – | – | – | – | – | – | –
19 | O=C1[C@@H]2[C@H](C(=O)N1c1ccccc1)[C@@H]1CC[C@H]2O1 | 63 | 78 | > 100 | 90 | 50 | 25 | 24 | 54 | 42 | – | – | – | – | – | – | – | – | –
